Key:
[1] = tested on: PML-NBs in IMR90 normal human fibroblasts (control vector or activated RAS); experiment: PML-NB formation by anti-PML immunofluorescence; type: cell-based; conditions: 24h treatment, 5 μM pyrithione
Summary of the method: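 IMR90 fibroblasts in pyruvate-free DMEM with 10% FBS and 1% penicillin/streptomycin, transduced with retroviral pBABE control or pBABE-RAS-V12. On day 6, plated on coverslips and treated next day for 24 h with vehicle, 5 μM pyrithione or 1 μM TPEN. Cells fixed in 4% PFA, permeabilised with 0.4% Triton X-100 and 0.1 M glycine, then blocked in 3% BSA. Anti-PML (1/250, overnight, 4°C), Alexa 568 secondary, DAPI. PML-NBs per cell and PML-NBs >1 μm counted.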

[2] = molecular target: ΔN-SUMO1 (residues 17–97 of human SUMO1) (Homo sapiens, UniProt P63165, C52A); experiment: ITC binding to ΔN-SUMO1; conditions: ΔN-SUMO1, 20 mM Tris–HCl pH 7.4, 25°C
[3] = molecular target: SUMO1 (residues 2–97 of human SUMO1 with a C52A substitution) (Homo sapiens, UniProt P63165, C52A); experiment: ITC binding to SUMO1
[4] = molecular target: UBC9 (residues 2-158 of human UBC9) (human, UniProt P63279 2-158); experiment: ITC
[5] = molecular target: ΔN-SUMO2 (residues 14-93) (human, UniProt P61956 14-93, C48A); experiment: ITC
[6] = molecular target: SUMO2 (residues 2-93 of human SUMO2 with a C48A substitution) (human, UniProt P61956 2-93, C48A); experiment: ITC
SUMO2 (residues 2-93 of human SUMO2 with a C48A substitution), sequence (P61956 2-93 C48A): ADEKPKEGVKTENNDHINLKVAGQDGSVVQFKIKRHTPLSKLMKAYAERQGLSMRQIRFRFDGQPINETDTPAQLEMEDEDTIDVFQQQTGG

UBC9 (residues 2-158 of human UBC9), sequence (P63279 2-158): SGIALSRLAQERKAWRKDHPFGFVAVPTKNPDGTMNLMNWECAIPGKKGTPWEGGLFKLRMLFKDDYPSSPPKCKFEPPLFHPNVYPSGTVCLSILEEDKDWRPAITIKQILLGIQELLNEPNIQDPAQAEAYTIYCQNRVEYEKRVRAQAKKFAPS
ΔN-SUMO2 (residues 14-93), sequence (P61956 14-93 C48A): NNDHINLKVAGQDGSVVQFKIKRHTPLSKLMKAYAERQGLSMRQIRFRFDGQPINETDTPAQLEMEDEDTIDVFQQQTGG

[O-][n+]1ccccc1S [pyrithione]
formation of PML-NBs ([1]; Ras-expressing (senescent) IMR90 cells): induces significantly the formation of PML-NBs | formation of PML-NBs ([1]; vector-control IMR90 cells): only a marginal increase

UBC9: residues 2–158 of human UBC9; E2 SUMO conjugating enzyme
Kd [2]: 73 ± 15 nM | Kd ([3]; ITC, SUMO1, 20 mM Tris–HCl pH 7.4, 25°C): 29 ± 11 nM | fold stronger binding to SUMO1 in comparison to ΔN-SUMO1 ([3]; ratio of ITC KD values, 20 mM Tris–HCl pH 7.4): roughly 2.5 fold

B1: ΔN-SUMO1 (residues 17-97 of human SUMO1) (domain or fragment, UniProt P63165 17-97, looked up)
chain: KEGEYIKLKVIGQDSSEIHFKVKMTTHLKKLKESYAQRQGVPMNSLRFLFEGQRIADNHTPKELGMEEEDVIEVYQEQTGG
Kd [4]: 73 ± 15 nM

YKTSVATQADPEEIIVLDDDD [Daxx-SIM-2SD (Daxx-SIM with S/D substitutions at positions 737 and 739)]
Kd [5]: 510 ± 110 nM | Kd [6]: 1000 ± 100 nM

From PMC9371903 (Nucleic Acids Research, 2022)
